In ChEMBL document CHEMBL1126613, “Centrally acting serotonergic agents. Synthesis and structure-activity relationships of C-1- or C-3-substituted derivatives of 8-hydroxy-2-(di-n-propylamino)tetralin” (J Med Chem, 1993):
“And” between values parts separate entries of the source, which are not always exact repeats. Equal values may be shown once.

Experiments:
Rattus norvegicus [1] = test: Effect on the synthesis rate of dopamine (DOPA) accumulation at the dose of 9.7 umol/kg in the rat ventral limbic brain region; assay type: functional, Limbic system
Outline: (§1)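 Male Sprague-Dawley rats dosed sc with drug or vehicle at time zero. NSD 1015 (100 mg/kg ip) given 15 min later to block aromatic decarboxylase. Brain DOPA and 5-HTP measured by electrochemical detection with peak integration. Expressed as percent change from NSD 1015 plus saline controls. Control and test groups N = 6 each, compared by unpaired t test.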

Mus musculus [2] = test: In vivo effective dose administered subcutaneously in mouse hypothermia assay.; assay type: functional; conditions: sc
Outline: (§2)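 Charles River CF-1 mice (18-22 g, 4 per dose), housed individually 20 min before testing. Rectal temperature taken before dosing and 20 min after (sc 0.1 mL; oral 0.2 mL by gavage needle). A drop of ≥2 °F counted as positive. Doses started at 30 mg/kg and fell by half-log until 0/4 responded.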

Mus musculus [3] = test: Tested in vivo for the maximum temperature decrease in mouse hypothermia assay.; assay type: functional
Outline: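 CF-1 mice (18-22 g, 4 per dose), dosed sc or orally. Rectal temperature measured before dosing and 20 min after. The mean maximum temperature drop (°F) at 20 min after any dose is recorded as an efficacy index.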

Rattus norvegicus [4] = test: Effect on the synthesis rate of 5 HTP accumulation at the dose of 9.7 uM/kg in the rat ventral limbic brain region; assay type: functional, Limbic system; outline: as §1
Rattus norvegicus [5] = test: Effect on the synthesis rate of dopamine (DOPA) accumulation at 3.4 umol/kg in the rat ventral limbic brain region; assay type: functional, Limbic system; outline: as §1
Rattus norvegicus [6] = test: Effect on the synthesis rate of 5 HTP accumulation at 68 umol/kg in the rat ventral limbic brain region; assay type: functional, Limbic system; outline: as §1
Felis catus [7] = test: Dose on arterial blood pressure (BP) in anesthetized cat; assay type: functional
Outline: (§3)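 Adult cats (2.5-4.0 kg) anesthetized with ketamine 11 mg/kg im, then chloralose 80 mg/kg iv. Femoral artery cannulated for blood pressure, femoral vein for drug. Ventilated, paralyzed with gallamine 4 mg/kg iv, rectal temperature held at 37-38 °C. Cumulative iv doses given at 20-min intervals. Maximum decrease reported following a 1 mg/kg iv dose.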

Rattus norvegicus [8] = test: Effect on the synthesis rate of dopamine (DOPA) accumulation at the dose of 68 umol/kg in the rat ventral limbic brain region; assay type: functional, Limbic system; outline: as §1
Mus musculus [9] = test: Behavioral time in mouse face to face assay at 0 umol/kg administered intraperitoneally; assay type: functional
Outline: (§4)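 Male CF-1 mice (Charles River, 19-29 g), 8 pairs per dose, dosed sc, ip or orally in 0.25% methylcellulose or 0.1% citric acid; 30 min absorption housed with familiar partner. Pairs from different home cages placed in small litter-floored cage; face-to-face interaction duration scored visually for 3 min. Wilcoxon rank sum (two-tailed) vs daily control, p < 0.05.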

Felis catus [10] = species on record: Felis catus; test: Maximum decrease observed; assay type: functional; set-up: unit not given here
Felis catus [11] = species on record: Felis catus; test: Dose at which the SND has been reduced to 50% of the pretreatment value; assay type: functional
Outline: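 Adult cats (2.5-4.0 kg), ketamine 11 mg/kg im then chloralose 80 mg/kg iv, ventilated, gallamine-paralyzed, rectal temperature 37-38 °C. Sympathetic nerve discharge quantified by cumulative integration. Cumulative iv doses were given at 20-min intervals. Value is the dose reducing discharge to 50% of pretreatment.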

Mus musculus [12] = test: Tested in vivo for the effective dose administered orally in mouse hypothermia assay; assay type: functional; conditions: po; outline: as §2
Rattus norvegicus [13] = test: Effect on the synthesis rate of 5 HTP accumulation at 3.4 umol/kg in the rat ventral limbic brain region; assay type: functional, Limbic system; outline: as §1
Felis catus [14] = test: Maximum decrease observed following 1 mg/kg dose; assay type: functional
Rattus norvegicus [15] = test: Effect on the synthesis rate of 5 HTP accumulation at the dose of 10 umol/kg in the rat ventral limbic brain region; assay type: functional, Limbic system; outline: as §1
Rattus norvegicus [16] = test: Effect on the synthesis rate of dopamine (DOPA) accumulation at the dose of 10 umol/kg in the rat ventral limbic brain region; assay type: functional, Limbic system; outline: as §1
Mus musculus [17] = test: Behavioral time in mouse isolation-induced aggression assay 32 umol/kg administered peritoneally; assay type: functional; conditions: in the assay text read “administered orally” for “administered peritoneally”
Outline: (§5)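 Male CF-1 mice. Residents were isolated singly for at least 1 month; group-housed intruders were kept 4-6/cage. Mice weighed 28-30 g at first test. Residents got drug ip or orally in 0.25% methylcellulose or 0.1% citric acid 30 min before an untreated intruder was introduced. Latency to fighting was recorded, capped at 600 s. Dosing was blind, 6/group (vehicle n = 12), Wilcoxon rank sum.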

Mus musculus [18] = test: Behavioral time in mouse face to face assay at 0 umol/kg administered; assay type: functional; outline: as §4
Mus musculus [19] = test: Behavioral time in mouse face to face assay at 32 umol/kg administered; assay type: functional; outline: as §4
Mus musculus [20] = test: Behavioral time in mouse face to face assay at 0.3 umol/kg administered; assay type: functional; outline: as §4
Mus musculus [21] = test: Behavioral time in mouse face to face assay at 3.2 umol/kg administered; assay type: functional; outline: as §4
Mus musculus [22] = test: Behavioral time in mouse isolation-induced aggression assay 0 umol/kg administered peritoneally; assay type: functional; conditions: in the assay text read “administered orally” for “administered peritoneally”; outline: as §5
Mus musculus [23] = test: Behavioral time in mouse isolation-induced aggression assay at 35 umol/kg administered perorally (*P<0.05); assay type: functional; outline: as §5
Mus musculus [24] = test: Behavioral time in mouse isolation-induced aggression assay at 0 umol/kg administered perorally; assay type: functional; outline: as §5
Mus musculus [25] = test: Behavioral time in mouse isolation-induced aggression assay at 3.5 umol/kg administered perorally; assay type: functional; outline: as §5
Mus musculus [26] = test: Behavioral time in mouse isolation-induced aggression assay at 3.5 umol/kg administered intraperitoneally (*P<0.05); assay type: functional; outline: as §5
Mus musculus [27] = test: Behavioral time in mouse face to face assay at 11 umol/kg administered perorally; assay type: functional; outline: as §4
Mus musculus [28] = test: Behavioral time in mouse isolation-induced aggression assay at 11 umol/kg administered perorally; assay type: functional; outline: as §5
Mus musculus [29] = test: Behavioral time in mouse face to face assay at 35 umol/kg administered perorally; assay type: functional; outline: as §4
Mus musculus [30] = test: (§6) Behavioral time in mouse isolation-induced aggression assay at 0 umol/kg administered intraperitoneally; assay type: functional; outline: as §5
Mus musculus [31] = test: Behavioral time in mouse face to face assay at 3.5 umol/kg administered perorally; assay type: functional; outline: as §4
Mus musculus [32] = test: Behavioral time in mouse face to face assay at 0 umol/kg administered perorally; assay type: functional; outline: as §4
Mus musculus [33] = test: Behavioral time in mouse isolation-induced aggression assay at 11 umol/kg administered intraperitoneally (*P<0.05); assay type: functional; outline: as §5
Mus musculus [34] = test: Behavioral time in mouse face to face assay at 36 umol/kg administered subcutaneously; assay type: functional; outline: as §4
Mus musculus [35] = test: Behavioral time in mouse face to face assay at 3.5 umol/kg administered subcutaneously; assay type: functional; outline: as §4
Mus musculus [36] = test: Behavioral time in mouse face to face assay at 0 umol/kg administered subcutaneously; assay type: functional; outline: as §4
Rattus norvegicus [37] = test: Effect on the synthesis rate of dopamine (DOPA) accumulation at the dose of 3.5 uM/kg in the rat ventral limbic brain region; assay type: functional, Limbic system; outline: as §1
Rattus norvegicus [38] = test: Effect on the synthesis rate of 5 HTP accumulation at the dose of 3.5 umol/kg in the rat ventral limbic brain region; assay type: functional, Limbic system; outline: as §1
Mus musculus [39] = test: Behavioral time in mouse face to face assay at 0.4 umol/kg administered subcutaneously; assay type: functional; outline: as §4
Felis catus [40] = test: Maximum decrease on arterial blood pressure at 1 mg/kg; assay type: functional; outline: as §3
Mus musculus [41] = test: Behavioral time in mouse face to face assay at 0.03 umol/kg administered perorally; assay type: functional; outline: as §4
Mus musculus [42] = test: Behavioral time in mouse isolation-induced aggression assay at 33 umol/kg administered perorally (*P<0.05); assay type: functional; outline: as §5
Mus musculus [43] = test: Behavioral time in mouse face to face assay at 3.3 umol/kg administered perorally (*P<0.05); assay type: functional; outline: as §4
Mus musculus [44] = test: Behavioral time in mouse face to face assay at 0.3 umol/kg administered perorally (*P<0.05); assay type: functional; outline: as §4
Mus musculus [45] = test: Behavioral time in mouse face to face assay at 33 umol/kg administered perorally (*P<0.05); assay type: functional; outline: as §4
Mus musculus [46] = test: Behavioral time in mouse isolation-induced aggression assay at 10 umol/kg administered perorally (*P<0.05); assay type: functional; outline: as §5
Mus musculus [47] = test: Behavioral time in mouse isolation-induced aggression assay at 0 umol/kg administered perorally (*P<0.05); assay type: functional; outline: as §5
Mus musculus [48] = test: Behavioral time in mouse isolation-induced aggression assay at 10 umol/kg administered intraperitoneally (*P<0.05); assay type: functional; outline: as §5
Mus musculus [49] = test: as §6; assay type: functional; remark: listed apart in the source
Outline: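 Isolated male CF-1 resident mice, housed singly ≥1 month and weighing 28-30 g at testing, were dosed ip or orally in 0.25% methylcellulose or 0.1% citric acid. Dosing was blind, 6 per group (n=12 vehicle). After 30 min an untreated group-housed intruder was introduced. Latency to fighting was recorded, capped at 600 s. Residents rested ≥3 days before reuse. Wilcoxon rank sum.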

Compound `CCCN[C@@H]1CCc2cccc(OC)c2[C@@H]1CC1CC1` has a Change (Rattus norvegicus [1]) of 5%, an ED50 (Mus musculus [2]) of 31 µmol/kg and a TMP.decrease (Mus musculus [3]) of 7.4 degrees F. It also gave a Change (Rattus norvegicus [4]) of -25.8%.
Compound `C=CC[C@@H]1c2c(cccc2OC)CC[C@H]1NCCC` (relative stereo) has a Change (Rattus norvegicus [5]) of -4.3%, a Change (Rattus norvegicus [6]) of -16% and a BP (Felis catus [7]) of 71%. It also gave a Change (Rattus norvegicus [8]) of 8.1%, a Time (Mus musculus [9]) of 0.4 s and a Max decrease (Felis catus [10]) of 16. For the same compound, the ED50 (Felis catus [11]) was 1.35 µmol/kg, the ED50 (Mus musculus [2]) was 14 µmol/kg and the ED50 (Mus musculus [12]) was 59 µmol/kg. The TMP.decrease (Mus musculus [3]) was 10.2 degrees F and 5.8 degrees F, the Change (Rattus norvegicus [13]) was -6.9% and the Max decrease (Felis catus [14]) was 66.
`C=CC[C@@H]1c2cccc(OC)c2CC[C@H]1NCCC` (relative stereo) was tested, and the Change (Rattus norvegicus [15]) was 2.7% and the Change (Rattus norvegicus [16]) was -15%.
For `C=CCN[C@@H]1CCc2cccc(OC)c2[C@@H]1C(=O)OC`, the Time (Mus musculus [17]) was 120 s, the Time (Mus musculus [18]) was 0.7 s and the Time (Mus musculus [19]) was 0.8 s. The Time (Mus musculus [20]) was 1 s, the Time (Mus musculus [21]) was 1.1 s and the Time (Mus musculus [22]) was 56 s.
Work on `CCCN[C@@H]1CCc2cccc(O)c2[C@@H]1CCC` yielded a Time (Mus musculus [23]) of 54 s, a Time (Mus musculus [24]) of 11 s and a Time (Mus musculus [25]) of 28 s. It also gave a Time (Mus musculus [26]) of 97 s, a Time (Mus musculus [27]) of 1.3 s and a Time (Mus musculus [28]) of 146 s. The ED50 (Mus musculus [2]) was 6.1 µmol/kg, the Time (Mus musculus [29]) was 1.1 s and the Time (Mus musculus [30]) was 8 s. For the same compound, the ED50 (Mus musculus [12]) was 46 µmol/kg, the Time (Mus musculus [31]) was 1.1 s and the Time (Mus musculus [32]) was 1.1 s. The Time (Mus musculus [33]) was 125 s and the TMP.decrease (Mus musculus [3]) was 10.4 degrees F and 7.5 degrees F.
Work on `C=CC[C@H]1c2c(O)cccc2CC[C@H]1NCCC` yielded a BP (Felis catus [7]) of 77%, a Time (Mus musculus [34]) of 3.8 s and a Time (Mus musculus [35]) of 3.9 s. It also gave a Time (Mus musculus [36]) of 2.8 s, a Max decrease (Felis catus [10]) of 10 and an ED50 (Felis catus [11]) of 0.09 µmol/kg. The ED50 (Mus musculus [2]) was 1.1 µmol/kg, the ED50 (Mus musculus [12]) was 61 µmol/kg and the TMP.decrease (Mus musculus [3]) was 9.5 degrees F and 6.9 degrees F. The Change (Rattus norvegicus [37]) was 14%, the Change (Rattus norvegicus [38]) was -53% and the Time (Mus musculus [39]) was 2.9 s. For the same compound, the Max decrease (Felis catus [40]) was 55.
In the case of `CCCN(C)[C@@H]1CCc2cccc(OC)c2[C@@H]1CO`, the Time (Mus musculus [41]) was 1.7 s, the Time (Mus musculus [42]) was 269 s and the Time (Mus musculus [43]) was 1.7 s. For the same compound, the Time (Mus musculus [44]) was 2 s, the Time (Mus musculus [45]) was 2.1 s and the ED50 (Mus musculus [2]) was 5.7 µmol/kg. The Time (Mus musculus [46]) was 125 s, the Time (Mus musculus [47]) was 43 s and the Time (Mus musculus [48]) was 329 s. The ED50 (Mus musculus [12]) was 32 µmol/kg, the Time (Mus musculus [32]) was 1.1 s and the TMP.decrease (Mus musculus [3]) was 9.1 degrees F and 5 degrees F. It also gave a Time (Mus musculus [49]) of 6 s.
